Measurements taken from ChEMBL document CHEMBL1671756, “In vitro and in vivo antifungal susceptibilities of the Mucoralean fungus Cunninghamella” (2010).
Converted amounts (≈) assume the structure as drawn. The source made the active and inactive calls. No cut-off for these calls is given here.

How the values were obtained:
[1] = Antifungal activity against Cunninghamella echinulata FMR 10973 after 24 hrs by broth microdilution method; format: functional
Procedure, shortened: (§1)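 CLSI broth microdilution for filamentous fungi. Isolates were stored at −80°C and subcultured on potato dextrose agar at 35°C. MICs were read after 24 h. […] The QC strain was Paecilomyces variotii ATCC 36257.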

[2] = Antifungal activity against Cunninghamella echinulata UTHSC 01-2298 after 24 hrs by broth microdilution method; format: functional; procedure, shortened: as §1
[3] = system: Cunninghamella bertholletiae; test: Antifungal activity against Cunninghamella bertholletiae UTHSC 03-2241 after 24 hrs by broth microdilution method; format: functional; settings: UTHSC 03-2241, 24 h; procedure, shortened: as §1
[4] = system: Cunninghamella bertholletiae; test: Antifungal activity against Cunninghamella bertholletiae FMR-9598 after 24 hrs by broth microdilution method; format: functional; settings: FMR-9598, 24 h; procedure, shortened: as §1
[5] = system: Cunninghamella bertholletiae; test: Antifungal activity against Cunninghamella bertholletiae UTHSC 06-1945 after 24 hrs by broth microdilution method; format: functional; settings: UTHSC 06-1945, 24 h; procedure, shortened: as §1
[6] = system: Cunninghamella bertholletiae; test: Antifungal activity against Cunninghamella bertholletiae UTHSC 04-2581 after 24 hrs by broth microdilution method; format: functional; settings: UTHSC 04-2581, 24 h; procedure, shortened: as §1
[7] = system: Cunninghamella bertholletiae; test: Antifungal activity against Cunninghamella bertholletiae UTHSC 05-2275 after 24 hrs by broth microdilution method; format: functional; settings: UTHSC 05-2275, 24 h; procedure, shortened: as §1
[8] = Antifungal activity against Cunninghamella echinulata FMR 10974 after 24 hrs by broth microdilution method; format: functional; procedure, shortened: as §1
[9] = Antifungal activity against Cunninghamella echinulata UTHSC 03-3725 after 24 hrs by broth microdilution method; format: functional; procedure, shortened: as §1
[10] = system: Cunninghamella bertholletiae; test: Antifungal activity against Cunninghamella bertholletiae UTSCH 05-2275 infected in diabetic OF1 mouse assessed as decreased fungal load in lung at 50 mg/kg, po bid administered 1 day post infection measured after 4 to 5 days relative to untreated control; format: functional, organism-based; parameters: dose 50 mg/kg
Procedure, shortened: (§2)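 Diabetic OF1 mice (streptozocin 210 mg/kg i.p.; glucose >250 mg/dl) were infected i.v. with 1 × 10⁵ CFU, with ceftazidime cover. Ten per group were treated from day 1 and killed day 5, or day 4 if moribund. Half-organ homogenates (brain, lung, kidney) in 1 ml saline were serially diluted 10-fold on PDA, incubated 24 h at 35°C, and reported as log₁₀ CFU/g tissue.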

[11] = system: Cunninghamella bertholletiae; test: Antifungal activity against Cunninghamella bertholletiae UTHSC 05-2275 infected in neutropenic OF1 mouse assessed as increase in mouse survival rate at 25 mg/kg, po bid administered 1 day after infection for 7 days relative to untreated control
[12] = system: Cunninghamella bertholletiae; test: Antifungal activity against Cunninghamella bertholletiae UTHSC 05-2275 infected in neutropenic OF1 mouse assessed as decreased fungal load in lung at 25 mg/kg, po bid administered 1 day post infection measured after 4 to 5 days relative to untreated control; format: functional, organism-based; parameters: dose 25 mg/kg
Procedure, shortened: (§3)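 Neutropenic male OF1 mice (cyclophosphamide 200 mg/kg i.p. + 5-fluorouracil 150 mg/kg i.v., day −1) were infected i.v. with 1 × 10⁴ CFU. Ten mice per group were treated from day 1 and killed by CO₂ on day 5, or on day 4 if moribund. Half of each brain, lung and kidney was homogenized in 1 ml saline. Ten-fold dilutions were plated on PDA for 24 h at 35°C and counted as log₁₀ CFU/g.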

[13] = system: Cunninghamella bertholletiae; test: Antifungal activity against Cunninghamella bertholletiae UTHSC 05-2275 infected in neutropenic OF1 mouse assessed as increase in mouse survival rate at 50 mg/kg, po bid administered 1 day after infection for 7 days relative to untreated control; format: functional, organism-based; parameters: dose 50 mg/kg
Procedure, shortened: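 Male OF1 mice (~30 g) were made neutropenic with cyclophosphamide 200 mg/kg i.p. plus 5-fluorouracil 150 mg/kg i.v. 1 day before challenge. Challenge was 1 × 10⁴ CFU sporangiospores in 0.2 ml saline via the lateral tail vein. Mice got ceftazidime 5 mg/day s.c. on days 1–7. Dosing started 24 h post-challenge for 7 days. There were 10 mice/group, observed daily for 20 days. Kaplan-Meier analysis with log-rank test.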

[14] = system: Cunninghamella bertholletiae; test: Antifungal activity against Cunninghamella bertholletiae UTHSC 05-2275 infected in diabetic OF1 mouse assessed as increase in mouse survival rate at 50 mg/kg, po bid administered 1 day after infection for 7 days relative to untreated control; format: functional, organism-based; parameters: dose 50 mg/kg
Procedure, shortened: (§4)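 Male OF1 mice were made diabetic with streptozocin 210 mg/kg i.p. Diabetes was confirmed by blood glucose >250 mg/dl at day 10. Challenge was 1 × 10⁵ CFU in 0.2 ml saline i.v. (tail vein), with ceftazidime 5 mg/day s.c. on days 1–7. Treatment began 1 day after challenge for 7 days. There were 10 mice/group, checked daily for 20 days. Kaplan-Meier analysis with log-rank comparison.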

[15] = system: Cunninghamella bertholletiae; test: Antifungal activity against Cunninghamella bertholletiae UTHSC 05-2275 infected in diabetic OF1 mouse assessed as increase in mouse survival rate at 25 mg/kg, po bid administered 1 day after infection for 7 days relative to untreated control; format: functional, organism-based; parameters: dose 25 mg/kg; procedure, shortened: as §4
[16] = system: Cunninghamella bertholletiae; test: Antifungal activity against Cunninghamella bertholletiae UTHSC 05-2275 infected in neutropenic OF1 mouse assessed as decreased fungal load in kidney at 25 mg/kg, po bid administered 1 day post infection measured after 4 to 5 days relative to untreated control; format: functional, organism-based; parameters: dose 25 mg/kg; procedure, shortened: as §3
[17] = system: Cunninghamella bertholletiae; test: Antifungal activity against Cunninghamella bertholletiae UTHSC 05-2275 infected in neutropenic OF1 mouse assessed as decreased fungal load in kidney at 50 mg/kg, po bid administered 1 day post infection measured after 4 to 5 days relative to untreated control; format: functional, organism-based; parameters: dose 50 mg/kg; procedure, shortened: as §3
[18] = system: Cunninghamella bertholletiae; test: Antifungal activity against Cunninghamella bertholletiae UTHSC 05-2275 infected in neutropenic OF1 mouse assessed as decreased fungal load in lung at 50 mg/kg, po bid administered 1 day post infection measured after 4 to 5 days relative to untreated control; format: functional, organism-based; parameters: dose 50 mg/kg; procedure, shortened: as §3
[19] = system: Cunninghamella bertholletiae; test: Antifungal activity against Cunninghamella bertholletiae UTSCH 05-2275 infected in diabetic OF1 mouse assessed as decreased fungal load in kidney at 50 mg/kg, po bid administered 1 day post infection measured after 4 to 5 days relative to untreated control; format: functional, organism-based; parameters: dose 50 mg/kg; procedure, shortened: as §2

CC[C@H](C)C[C@H](C)CCCCCCCCC(=O)N[C@H]1C[C@@H](O)[C@@H](NCCN)NC(=O)[C@@H]2[C@@H](O)CCN2C(=O)[C@H]([C@H](O)CCN)NC(=O)[C@H]([C@H](O)[C@@H](O)c2ccc(O)cc2)NC(=O)[C@@H]2C[C@@H](O)CN2C(=O)[C@H]([C@@H](C)O)NC1=O [CASPOFUNGIN]
MIC [1]: > 16 µg/mL
MIC [2]: > 16 µg/mL
MIC [3]: > 16 µg/mL
MIC [4]: > 16 µg/mL
MIC [5]: > 16 µg/mL
MIC [6]: > 16 µg/mL
MIC [7]: > 16 µg/mL
MIC [8]: > 16 µg/mL
MIC [9]: > 16 µg/mL

CCC(C)n1ncn(-c2ccc(N3CCN(c4ccc(OCC5COC(Cn6cncn6)(c6ccc(Cl)cc6Cl)O5)cc4)CC3)cc2)c1=O (stereo not given) [ITRACONAZOLE]
Activity [10]: Active
MIC [1]: > 16 µg/mL
MIC [2]: > 16 µg/mL
Activity [11]: inactive
Activity [12]: Active
MIC [3]: 1 µg/mL (≈ 1.42 µM)
MIC [4]: 8 µg/mL (≈ 11.3 µM)
Activity [13]: Active
Activity [14]: Active
Activity [15]: inactive
MIC [5]: 2 µg/mL (≈ 2.83 µM)
MIC [6]: 1 µg/mL (≈ 1.42 µM)
Activity [16]: inactive
Activity [17]: inactive
MIC [7]: 2 µg/mL (≈ 2.83 µM)
Activity [18]: Active
MIC [8]: > 16 µg/mL
Activity [19]: inactive
MIC [9]: 2 µg/mL (≈ 2.83 µM)

C[C@@H](c1nc(-c2ccc(C#N)cc2)cs1)[C@](O)(Cn1cncn1)c1ccc(F)cc1F [RAVUCONAZOLE]
MIC [1]: > 16 µg/mL
MIC [2]: > 16 µg/mL
MIC [3]: > 16 µg/mL
MIC [4]: > 16 µg/mL
MIC [5]: > 16 µg/mL
MIC [6]: > 16 µg/mL
MIC [7]: > 16 µg/mL
MIC [8]: > 16 µg/mL
MIC [9]: > 16 µg/mL

CN(C/C=C/C#CC(C)(C)C)Cc1cccc2ccccc12 [TERBINAFINE]
MIC [1]: 0.06 µg/mL (≈ 0.206 µM)
MIC [2]: 0.06 µg/mL (≈ 0.206 µM)
MIC [3]: 0.03 µg/mL (≈ 0.103 µM)
MIC [4]: 0.06 µg/mL (≈ 0.206 µM)
MIC [5]: 0.03 µg/mL (≈ 0.103 µM)
MIC [6]: 0.03 µg/mL (≈ 0.103 µM)
MIC [7]: 0.06 µg/mL (≈ 0.206 µM)
MIC [8]: 0.06 µg/mL (≈ 0.206 µM)
MIC [9]: 0.03 µg/mL (≈ 0.103 µM)

C[C@@H](c1ncncc1F)[C@](O)(Cn1cncn1)c1ccc(F)cc1F [VORICONAZOLE]
MIC [1]: > 16 µg/mL
MIC [2]: > 16 µg/mL
MIC [3]: 8 µg/mL (≈ 22.9 µM)
MIC [4]: > 16 µg/mL
MIC [5]: 16 µg/mL (≈ 45.8 µM)
MIC [6]: 16 µg/mL (≈ 45.8 µM)
MIC [7]: 16 µg/mL (≈ 45.8 µM)
MIC [8]: > 16 µg/mL
MIC [9]: > 16 µg/mL
